Experimental data collected from several papers.
Compare with care: the assays were run in different laboratories.

SMILES | target or system | assay | test system | conditions | quantity | result
N=C(N)NCCC[C@@H](NC(=O)[C@@H](N)Cc1ccccc1)C(=O)N[C@@H](Cc1ccccc1)C(=O)N[C@@H](CCCCN)C(N)=O | – | – | human, plasma | subcutaneous, 25 mg, patients | Cmax | 973 ng/mL
COc1ccc2c(c1)[C@]13CCCC[C@@H]1[C@H](C2)N(C)CC3 | – | – | Caco-2 | 10 µM, pH 6.5 | efflux ratio | 2
O=C(NCc1ccc(F)cc1)c1cccc(Nc2ccc(-c3ccccc3)nn2)c1 | FRT | cell growth or viability, MTS | – | 48 h | CC50 | > 100 µM
CN1CCCCC1Cn1cc(C(=O)c2cc([N+](=O)[O-])ccc2I)c2ccccc21 (racemic) | – | – | mouse, brain | intravenous, 25 mg/kg | Tmax | 15 min
N=c1c2c(-c3ccccc3)c(-c3ccccc3)n(Cc3ccccc3)c2ncn1[C@H]1CC[C@H](O)CC1 | – | – | male cynomolgus monkey, plasma | oral, 1 mg/kg, single dose | bioavailability | > 80%
Cc1ncc2n1-c1ccc(Cl)cc1C(c1ccccc1F)=NC2 | – | – | human, plasma | oral, 2 mg, single dose | Cmax | 9.74 ng/mL
CCOC(=O)c1c(NCc2ccc(SC)cc2)c2cccc(C)c2[nH]c1=O | FRT | cell growth or viability, MTS | – | 48 h | CC50 | 91.6 µM
CC[C@H](C)[C@H](NC(=O)[C@H](CC(C)C)NC(=O)[C@H](Cc1c[nH]c2ccccc12)NC(=O)[C@H](CCC(N)=O)NC(=O)[C@@H](NC(=O)[C@H](Cc1ccccc1)NC(=O)[C@H](C)NC(=O)[C@H](CCCCNC(=O)COCCOCCNC(=O)COCCOCCNC(=O)CC[C@H](NC(=O)CCCCCCCCCCCCCCCCCCC(=O)O)C(=O)O)NC(=O)[C@H](CCC(N)=O)NC(=O)[C@H](C)NC(=O)[C@@H](NC(=O)[C@H](CCCCN)NC(=O)[C@H](CC(=O)O)NC(=O)[C@H](CC(C)C)NC(=O)C(C)(C)NC(=O)[C@@H](NC(=O)[C@H](CO)NC(=O)[C@H](Cc1ccc(O)cc1)NC(=O)[C@H](CC(=O)O)NC(=O)[C@H](CO)NC(=O)[C@@H](NC(=O)[C@H](Cc1ccccc1)NC(=O)[C@@H](NC(=O)CNC(=O)[C@H](CCC(=O)O)NC(=O)C(C)(C)NC(=O)[C@@H](N)Cc1ccc(O)cc1)[C@@H](C)O)[C@@H](C)O)[C@@H](C)CC)[C@@H](C)CC)C(C)C)C(=O)N[C@@H](C)C(=O)NCC(=O)NCC(=O)N1CCC[C@H]1C(=O)N[C@@H](CO)C(=O)N[C@@H](CO)C(=O)NCC(=O)N[C@@H](C)C(=O)N1CCC[C@H]1C(=O)N1CCC[C@H]1C(=O)N1CCC[C@H]1C(=O)N[C@@H](CO)C(N)=O | – | – | human, plasma | subcutaneous, 1.5 mg, multiple doses, healthy volunteers | Cmax | 198 ng/mL
c1cc([C@H]2CC[C@]3(CC2)OO[C@]2(O3)C3CC4CC(C3)CC2C4)ccc1OCCN1CCOCC1 | – | – | human, plasma | oral, 1200 mg, patients | Cmax | 1500 ng/mL
